# Columns and labels:
# Rattus norvegicus [1] = species on record: Rattus norvegicus; experiment: Tested in vitro for N-nitrosodimethylamine (NDMA) demethylase activity at 0.1 mM for 0 mM concentration of formaldehyde; format: functional
# Method in brief: (§1)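 Liver microsomal fraction from untreated male Sprague–Dawley rats with NADPH-generating system. NDMA substrate 0.1–1 mM; test compound 2–20 mM or DDTC 2 mM added. Formaldehyde and acetaldehyde formed measured as (2,4-dinitrophenyl)hydrazones. Mean ± SD of three separate experiments.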
# Rattus norvegicus [2] = species on record: Rattus norvegicus; experiment: Tested in vitro for N-nitrosodimethylamine (NDMA) demethylase activity at 0.1 mM for 2 mM concentration of acetaldehyde; format: functional; method in brief: as §1
# Rattus norvegicus [3] = species on record: Rattus norvegicus; experiment: Tested in vitro for N-nitrosodimethylamine (NDMA) demethylase activity at 0.1 mM for 0 mM concentration of acetaldehyde; format: functional; method in brief: as §1
# Rattus norvegicus [4] = species on record: Rattus norvegicus; experiment: Tested in vitro for N-nitrosodimethylamine (NDMA) demethylase activity at 0.1 mM for 2 mM concentration of formaldehyde; format: functional; method in brief: as §1
# Rattus norvegicus [5] = experiment: Tested for exhalation of 14CO2 of compound (1.5mmol/kg, ip) was administered 1 h before and 5 h after the treatment of [14C]NDEA (28 mg/kg, 5 microCi/kg, ip) in experiment number 2; format: functional
# Method in brief: (§2)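 Male Sprague–Dawley rats (two per group) were fasted overnight. They received inhibitor or saline ip at 1.5 mmol/kg 1 h before and again after ip [¹⁴C]NDEA (28 mg/kg, 5 μCi/kg). Animals were then kept 24 h in an all-glass metabolism cage with air flow of 32 L/h. Exhaled air was dried over H₂SO₄, ¹⁴CO₂ was trapped in 1 N NaOH and counted, and the result is expressed as % of the given dose.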
# Rattus norvegicus [6] = experiment: Tested for exhalation of 14CO2 of compound (1.5mmol/kg, ip) was administered 1 h before and 5 h after the treatment of [14C]NDEA (28 mg/kg, 5 microCi/kg, ip) in experiment number 1; format: functional; method in brief: as §2
# Rattus norvegicus [7] = species on record: Rattus norvegicus; experiment: Tested in vitro for N-nitrosodimethylamine (NDMA) demethylase activity at 0.5 mM for 2 mM concentration of formaldehyde; format: functional; method in brief: as §1
# Rattus norvegicus [8] = species on record: Rattus norvegicus; experiment: Tested in vitro for N-nitrosodimethylamine (NDMA) demethylase activity at 0.5 mM for 2 mM concentration of acetaldehyde; format: functional; method in brief: as §1
# Rattus norvegicus [9] = experiment: Tested for urinary excretion of radioactivity of compound (1.5 mmol/kg, ip) was administered 1 h before and 5 h after the treatment of [14C]-NDEA (28 mg/kg, 5 microCi/kg, ip) in experiment number 2; format: functional, organism-based
# Method in brief: (§3)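 Male Sprague–Dawley rats, fasted overnight, two per group. Inhibitor 1.5 mmol/kg ip or saline, then [14C]NDEA 28 mg/kg (5 μCi/kg) ip 1 h later, then a second inhibitor dose. Rats kept 24 h in all-glass metabolism cages, urine collected into ice-cold flask with NaOH. Total urinary radioactivity and unchanged [14C]NDEA measured after extraction with internal standard; given as % of dose.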
# Rattus norvegicus [10] = experiment: Tested for unchanged NDEA 24 h administration of [14C]-NDEA in urine in experiment number 1; format: functional; method in brief: as §3
# Rattus norvegicus [11] = species on record: Rattus norvegicus; experiment: Tested in vitro for N-nitrosodimethylamine (NDMA) demethylase activity at 1 mM for 2 mM concentration of acetaldehyde; format: functional; method in brief: as §1
# Rattus norvegicus [12] = experiment: Tested for urinary excretion of radioactivity of compound (1.5mmol/kg, ip) was administered 1 hr before and 5 hr after the treatment of [14C]-NDEA (28 mg/kg, 5 microCi/kg, ip) in experiment number 1; format: functional, organism-based; method in brief: as §3
# Rattus norvegicus [13] = species on record: Rattus norvegicus; experiment: Tested in vitro for N-nitrosodimethylamine (NDMA) demethylase activity at 1 mM for 2 mM concentration of formaldehyde; format: functional; method in brief: as §1
structure (smiles),measurement,setting,value
CCN(CC)C(=S)[S-].[Na+] [DITIOCARB SODIUM],Formaldehyde,Rattus norvegicus [1],4.8 nM (mg of protein)-1
same,Acetaldehyde,Rattus norvegicus [2],2.2 nM (mg of protein)-1
same,Acetaldehyde,Rattus norvegicus [3],0 nM (mg of protein)-1
same,Formaldehyde,Rattus norvegicus [4],0.6 nM (mg of protein)-1
same,Exhal+B1718ation of 14CO2,Rattus norvegicus [5],20.5%
same,Exhal+B1718ation of 14CO2,Rattus norvegicus [6],17.2%
same,Formaldehyde,Rattus norvegicus [7],0.3 nM (mg of protein)-1
same,Acetaldehyde,Rattus norvegicus [8],0.6 nM (mg of protein)-1
same,Radioactivity in urine,Rattus norvegicus [9],17.8%
same,Unchanged NDEA,Rattus norvegicus [10],15.7%
same,Acetaldehyde,Rattus norvegicus [11],0.06 nM (mg of protein)-1
same,Radioactivity in urine,Rattus norvegicus [12],20.7%
same,Formaldehyde,Rattus norvegicus [13],0 nM (mg of protein)-1
